Reference: ChEMBL document CHEMBL4715736, “Identification of anticancer agents based on the thieno[2,3-b]pyridine and 1H-pyrazole molecular scaffolds” (2016)

Each molecule was assayed on SR (assay: Growth inhibition of human SR cells assessed as cell growth at 0.01 uM incubated for 48 hrs by sulforhodamine B assay relative to control). Details: read-out: Activity.
Assay type: functional

| Structure (SMILES) | growth at 0.01 µM |
| --- | --- |
| COc1cccc(NC(=O)c2sc3nc4c(cc3c2N)CN(Cc2ccccc2)CC4)c1 | 100% |

These molecules were tested on HOP-92 (assay: Growth inhibition of human HOP-92 cells assessed as cell growth at 0.01 uM incubated for 48 hrs by sulforhodamine B assay relative to control). Details: read-out: Activity.
Assay type: functional

| Structure (SMILES) | growth at 0.01 µM |
| --- | --- |
| COc1cccc(NC(=O)c2sc3nc4c(cc3c2N)CN(Cc2ccccc2)CC4)c1 | 90% |

These molecules were tested on NCI-H23 (assay: Growth inhibition of human NCI-H23 cells assessed as cell growth at 0.01 uM incubated for 48 hrs by sulforhodamine B assay relative to control). Details: read-out: Activity.
Assay type: functional

| Structure (SMILES) | growth at 0.01 µM |
| --- | --- |
| COc1cccc(NC(=O)c2sc3nc4c(cc3c2N)CN(Cc2ccccc2)CC4)c1 | 100% |

The molecules below were run on HCT-116 (assay: Growth inhibition of human HCT-116 cells assessed as cell growth at 0.01 uM incubated for 48 hrs by sulforhodamine B assay relative to control). Details: read-out: Activity.
Assay type: functional

| Structure (SMILES) | growth at 0.01 µM |
| --- | --- |
| COc1cccc(NC(=O)c2sc3nc4c(cc3c2N)CN(Cc2ccccc2)CC4)c1 | 91% |

The molecules below were run on A498 (assay: Growth inhibition of human A498 cells assessed as cell growth at 0.01 uM incubated for 48 hrs by sulforhodamine B assay relative to control). Details: read-out: Activity.
Assay type: functional
Outline: (§1)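 NCI Developmental Therapeutics Program NCI60 panel. Compounds that were active in the 10 µM one-dose screen went on to dose–response testing. Growth at each concentration is expressed relative to untreated control (100%). GI50 (concentration giving 50% of maximal inhibition of proliferation) and TGI (concentration giving total growth inhibition) were derived from the curves.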

| Structure (SMILES) | growth at 0.01 µM |
| --- | --- |
| COc1cccc(NC(=O)c2sc3nc4c(cc3c2N)CN(Cc2ccccc2)CC4)c1 | 94% |

These molecules were tested on SR (assay: Growth inhibition of human SR cells assessed as cell growth at 0.1 uM incubated for 48 hrs by sulforhodamine B assay relative to control). Details: read-out: Activity.
Assay type: functional

| Structure (SMILES) | growth at 0.1 µM |
| --- | --- |
| COc1cccc(NC(=O)c2sc3nc4c(cc3c2N)CN(Cc2ccccc2)CC4)c1 | 99% |

These molecules were tested on OVCAR-5 (assay: Growth inhibition of human OVCAR-5 cells assessed as cell growth at 0.1 uM incubated for 48 hrs by sulforhodamine B assay relative to control). Details: read-out: Activity.
Assay type: functional

| Structure (SMILES) | growth at 0.1 µM |
| --- | --- |
| COc1cccc(NC(=O)c2sc3nc4c(cc3c2N)CN(Cc2ccccc2)CC4)c1 | 95% |

What follows are molecules tested on TK-10 (assay: Growth inhibition of human TK-10 cells assessed as cell growth at 0.1 uM incubated for 48 hrs by sulforhodamine B assay relative to control). Details: read-out: Activity.
Assay type: functional

| Structure (SMILES) | growth at 0.1 µM |
| --- | --- |
| COc1cccc(NC(=O)c2sc3nc4c(cc3c2N)CN(Cc2ccccc2)CC4)c1 | 104% |

These molecules were tested on UO-31 (assay: Growth inhibition of human UO-31 cells assessed as cell growth at 0.1 uM incubated for 48 hrs by sulforhodamine B assay relative to control). Details: read-out: Activity.
Assay type: functional

| Structure (SMILES) | growth at 0.1 µM |
| --- | --- |
| COc1cccc(NC(=O)c2sc3nc4c(cc3c2N)CN(Cc2ccccc2)CC4)c1 | 92% |

The molecules below were run on A549 (assay: Growth inhibition of human A549/ATCC cells assessed as cell growth at 1 uM incubated for 48 hrs by sulforhodamine B assay relative to control). Details: read-out: Activity.
Assay type: functional
Outline: as §1

| Structure (SMILES) | growth at 1 µM |
| --- | --- |
| COc1cccc(NC(=O)c2sc3nc4c(cc3c2N)CN(Cc2ccccc2)CC4)c1 | 88% |

Each molecule was assayed on NCI-H23 (assay: Growth inhibition of human NCI-H23 cells assessed as cell growth at 1 uM incubated for 48 hrs by sulforhodamine B assay relative to control). Details: read-out: Activity.
Assay type: functional

| Structure (SMILES) | growth at 1 µM |
| --- | --- |
| COc1cccc(NC(=O)c2sc3nc4c(cc3c2N)CN(Cc2ccccc2)CC4)c1 | 89% |

Each molecule was assayed on NCI-H322M (assay: Growth inhibition of human NCI-H322M cells assessed as cell growth at 1 uM incubated for 48 hrs by sulforhodamine B assay relative to control). Details: read-out: Activity.
Assay type: functional

| Structure (SMILES) | growth at 1 µM |
| --- | --- |
| COc1cccc(NC(=O)c2sc3nc4c(cc3c2N)CN(Cc2ccccc2)CC4)c1 | 83% |

These molecules were tested on NCI-H460 (assay: Growth inhibition of human NCI-H460 cells assessed as cell growth at 1 uM incubated for 48 hrs by sulforhodamine B assay relative to control). Details: read-out: Activity.
Assay type: functional

| Structure (SMILES) | growth at 1 µM |
| --- | --- |
| COc1cccc(NC(=O)c2sc3nc4c(cc3c2N)CN(Cc2ccccc2)CC4)c1 | 92% |

Each molecule was assayed on 786-0 (assay: Growth inhibition of human 786-0 cells assessed as cell growth at 1 uM incubated for 48 hrs by sulforhodamine B assay relative to control). Details: read-out: Activity.
Assay type: functional
Outline: as §1

| Structure (SMILES) | growth at 1 µM |
| --- | --- |
| COc1cccc(NC(=O)c2sc3nc4c(cc3c2N)CN(Cc2ccccc2)CC4)c1 | 85% |

What follows are molecules tested on CAKI-1 (assay: Growth inhibition of human CAKI-1 cells assessed as cell growth at 1 uM incubated for 48 hrs by sulforhodamine B assay relative to control). Details: read-out: Activity.
Assay type: functional
Outline: as §1

| Structure (SMILES) | growth at 1 µM |
| --- | --- |
| COc1cccc(NC(=O)c2sc3nc4c(cc3c2N)CN(Cc2ccccc2)CC4)c1 | 78% |

Each molecule was assayed on PC-3 (assay: Growth inhibition of human PC-3 cells assessed as cell growth at 1 uM incubated for 48 hrs by sulforhodamine B assay relative to control). Details: read-out: Activity.
Assay type: functional

| Structure (SMILES) | growth at 1 µM |
| --- | --- |
| COc1cccc(NC(=O)c2sc3nc4c(cc3c2N)CN(Cc2ccccc2)CC4)c1 | 73% |

What follows are molecules tested on CCRF-CEM (assay: Growth inhibition of human CCRF-CEM cells assessed as cell growth at 100 uM incubated for 48 hrs by sulforhodamine B assay relative to control). Details: read-out: Activity.
Assay type: functional
Outline: as §1

| Structure (SMILES) | growth at 100 µM |
| --- | --- |
| COc1cccc(NC(=O)c2sc3nc4c(cc3c2N)CN(Cc2ccccc2)CC4)c1 | 21% |

What follows are molecules tested on NCI-H23 (assay: Growth inhibition of human NCI-H23 cells assessed as cell growth at 100 uM incubated for 48 hrs by sulforhodamine B assay relative to control). Details: read-out: Activity.
Assay type: functional

| Structure (SMILES) | growth at 100 µM |
| --- | --- |
| COc1cccc(NC(=O)c2sc3nc4c(cc3c2N)CN(Cc2ccccc2)CC4)c1 | -19% |

Each molecule was assayed on NCI-H322M (assay: Growth inhibition of human NCI-H322M cells assessed as cell growth at 100 uM incubated for 48 hrs by sulforhodamine B assay relative to control). Details: read-out: Activity.
Assay type: functional

| Structure (SMILES) | growth at 100 µM |
| --- | --- |
| COc1cccc(NC(=O)c2sc3nc4c(cc3c2N)CN(Cc2ccccc2)CC4)c1 | 18% |

What follows are molecules tested on NCI-H522 (assay: Growth inhibition of human NCI-H522 cells assessed as cell growth at 100 uM incubated for 48 hrs by sulforhodamine B assay relative to control). Details: read-out: Activity.
Assay type: functional

| Structure (SMILES) | growth at 100 µM |
| --- | --- |
| COc1cccc(NC(=O)c2sc3nc4c(cc3c2N)CN(Cc2ccccc2)CC4)c1 | 1% |

What follows are molecules tested on HT-29 (assay: Growth inhibition of human HT-29 cells assessed as cell growth at 100 uM incubated for 48 hrs by sulforhodamine B assay relative to control). Details: read-out: Activity.
Assay type: functional

| Structure (SMILES) | growth at 100 µM |
| --- | --- |
| COc1cccc(NC(=O)c2sc3nc4c(cc3c2N)CN(Cc2ccccc2)CC4)c1 | -72% |

The molecules below were run on SNB-75 (assay: Growth inhibition of human SNB-75 cells assessed as cell growth at 100 uM incubated for 48 hrs by sulforhodamine B assay relative to control). Details: read-out: Activity.
Assay type: functional

| Structure (SMILES) | growth at 100 µM |
| --- | --- |
| COc1cccc(NC(=O)c2sc3nc4c(cc3c2N)CN(Cc2ccccc2)CC4)c1 | -61% |

Each molecule was assayed on UACC-257 (assay: Growth inhibition of human UACC-257 cells assessed as cell growth at 100 uM incubated for 48 hrs by sulforhodamine B assay relative to control). Details: read-out: Activity.
Assay type: functional

| Structure (SMILES) | growth at 100 µM |
| --- | --- |
| COc1cccc(NC(=O)c2sc3nc4c(cc3c2N)CN(Cc2ccccc2)CC4)c1 | 21% |

What follows are molecules tested on UACC-62 (assay: Growth inhibition of human UACC-62 cells assessed as cell growth at 100 uM incubated for 48 hrs by sulforhodamine B assay relative to control). Details: read-out: Activity.
Assay type: functional

| Structure (SMILES) | growth at 100 µM |
| --- | --- |
| COc1cccc(NC(=O)c2sc3nc4c(cc3c2N)CN(Cc2ccccc2)CC4)c1 | -34% |

These molecules were tested on BT-549 (assay: Growth inhibition of human BT-549 cells assessed as cell growth at 100 uM incubated for 48 hrs by sulforhodamine B assay relative to control). Details: read-out: Activity.
Assay type: functional

| Structure (SMILES) | growth at 100 µM |
| --- | --- |
| COc1cccc(NC(=O)c2sc3nc4c(cc3c2N)CN(Cc2ccccc2)CC4)c1 | -32% |

The molecules below were run on MDA-MB-468 (assay: Growth inhibition of human MDA-MB-468 cells assessed as cell growth at 100 uM incubated for 48 hrs by sulforhodamine B assay relative to control). Details: read-out: Activity.
Assay type: functional

| Structure (SMILES) | growth at 100 µM |
| --- | --- |
| COc1cccc(NC(=O)c2sc3nc4c(cc3c2N)CN(Cc2ccccc2)CC4)c1 | -8% |
